# Laboratory results: ChEMBL document CHEMBL1240446, “Synthesis and biological activities of novel amine-derived bis-azoles as potential antibacterial and antifungal agents” (2010)
# Legend:
# Type in all cases: functional
# [1] = test system: Staphylococcus aureus; test: Antibacterial activity against Staphylococcus aureus ATCC 29213 after 24 hrs by micro-broth dilution method; conditions: ATCC 29213, 24 h
# Method in brief: (§1)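 Broth microdilution per NCCLS in Mueller-Hinton broth. Inoculum adjusted in sterile saline to 1×10^4–1×10^5 CFU. Compounds taken from DMSO stocks and serially diluted two-fold to final 256–0.25 µg/mL (11 levels). Incubation 37 °C, 24 h, with a DMSO solvent control. Growth read visually and spectrophotometrically. MIC is the lowest concentration that arrests growth.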
# [2] = test system: Staphylococcus aureus; test: Antibacterial activity against methicillin-resistant Staphylococcus aureus N315 after 24 hrs by micro-broth dilution method; conditions: N315, 24 h; method in brief: as §1
# [3] = test system: Candida albicans; test: Antifungal activity against Candida albicans ATCC 76615 after 24 hrs by micro-broth dilution method; conditions: ATCC 76615, 24 h
# Method in brief: (§2)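 Broth microdilution per NCCLS. Spore suspension in sterile distilled water, taken from 1-day-old cultures on Sabouraud agar, final 1–5×10^3 spores/mL. Compounds diluted from stocks in RPMI 1640 to eleven concentrations, 0.25–256 µg/mL. Incubation 35 °C, 24 h. Growth scored visually and spectrophotometrically. MIC is the lowest concentration arresting fungal growth.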
# [4] = test system: Bacillus subtilis; test: Antibacterial activity against Bacillus subtilis ATCC 21216 after 24 hrs by micro-broth dilution method; conditions: ATCC 21216, 24 h
# Method in brief: (§3)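 MIC by broth microdilution following NCCLS methods. Inoculum adjusted in sterile saline to 1×10^4–1×10^5 CFU. Compounds from DMSO stocks, two-fold serial dilutions in Mueller-Hinton broth at 256 down to 0.25 µg/mL. Incubation 37 °C, 24 h. DMSO solvent control at matching dilutions. Growth read visually and spectrophotometrically. MIC is the lowest concentration arresting growth.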
# [5] = test system: Pseudomonas aeruginosa; test: Antibacterial activity against Pseudomonas aeruginosa ATCC 27853 after 24 hrs by micro-broth dilution method; conditions: ATCC 27853, 24 h; method in brief: as §3
# [6] = test system: Aspergillus fumigatus; test: Antifungal activity against Aspergillus fumigatus ATCC 96918 after 24 hrs by micro-broth dilution method; conditions: ATCC 96918, 24 h; method in brief: as §2
# [7] = test system: Escherichia coli; test: Antibacterial activity against Escherichia coli ATCC 25922 after 24 hrs by micro-broth dilution method; conditions: ATCC 25922, 24 h; method in brief: as §3
# [8] = test system: Bacillus; test: Antibacterial activity against Bacillus proteus ATCC 13315 after 24 hrs by micro-broth dilution method; conditions: ATCC 13315, 24 h; method in brief: as §3
Compound,MIC [1] [µg/mL],MIC [2] [µg/mL],MIC [3] [µg/mL],MIC [4] [µg/mL],MIC [5] [µg/mL],MIC [6] [µg/mL],MIC [7] [µg/mL],MIC [8] [µg/mL]
Clc1cccc(CN(CCn2ccnc2)CCn2ccnc2)c1,64,> 256,> 256,128,32,> 256,32,64
Clc1ccc(CN(CCn2ccnc2)CCn2ccnc2)cc1Cl,16,32,> 256,16,64,64,16,64
Cl.Clc1ccc(CN(CCn2ccnc2)CCn2ccnc2)c(Cl)c1,4,8,64,8,4,> 256,16,32
OCCN(CCO)Cc1ccc(F)cc1F,256,> 256,256,256,256,> 256,128,256
Cl.Clc1ccc(CN(CCn2cncn2)CCn2cncn2)cc1Cl,32,32,128,16,32,256,32,0.25
Cl.Fc1ccc(CN(CCn2cncn2)CCn2cncn2)c(F)c1,64,> 256,32,32,8,256,64,256
Fc1ccc(CN(CCn2ccnc2)CCn2ccnc2)c(F)c1,32,32,> 256,32,128,> 256,64,64
Fc1ccc(CN(CCn2cncn2)CCn2cncn2)c(F)c1.O=[N+]([O-])O,128,> 256,64,32,16,> 256,128,> 256
CCn1cc(C(=O)O)c(=O)c2cc(F)c(N3CCNCC3)cc21 [NORFLOXACIN],0.25,0.25,,1,2,,0.5,1
Clc1ccccc1CN(CCn1cncn1)CCn1cncn1,> 256,> 256,> 256,> 256,128,> 256,256,> 256
Clc1ccc(CN(CCn2cncn2)CCn2cncn2)c(Cl)c1.O=[N+]([O-])O,32,256,0.25,128,16,128,64,8
Cl.Fc1ccc(CN(CCn2ccnc2)CCn2ccnc2)c(F)c1,16,16,128,8,64,> 256,16,32
Clc1ccc(CN(CCn2ccnc2)CCn2ccnc2)c(Cl)c1,8,16,128,32,4,> 256,16,32
Clc1ccc(CN(CCn2cncn2)CCn2cncn2)cc1,> 256,> 256,> 256,> 256,16,> 256,256,128
Clc1ccc(CN(CCn2cncn2)CCn2cncn2)cc1Cl,64,256,> 256,32,64,> 256,32,0.5
OCCN(CCO)Cc1ccc(Cl)cc1Cl,128,256,128,256,128,256,256,128
O=C(N[C@H](CO)[C@H](O)c1ccc([N+](=O)[O-])cc1)C(Cl)Cl [CHLORAMPHENICOL],8,16,,8,64,,8,8
Cl.Clc1ccc(CN(CCn2cncn2)CCn2cncn2)c(Cl)c1,16,128,0.25,128,16,128,32,4
Clc1ccc(CN(CCn2cncn2)CCn2cncn2)cc1Cl.O=[N+]([O-])O,16,64,256,16,64,> 256,32,0.25
Cc1cc2ncn(CCN(CCn3cnc4cc(C)c(C)cc43)Cc3ccc(Cl)cc3Cl)c2cc1C,128,> 256,> 256,64,128,> 256,16,32
Clc1ccc(CN(CCn2ccnc2)CCn2ccnc2)c(Cl)c1.O=[N+]([O-])O,16,16,128,16,4,> 256,32,64
Clc1ccc(CN(CCn2ccnc2)CCn2ccnc2)cc1,64,64,> 256,64,64,> 256,32,128
Fc1ccc(CN(CCn2ccnc2)CCn2ccnc2)c(F)c1.O=[N+]([O-])O,32,32,128,16,64,> 256,32,64
OCCN(CCO)Cc1ccc(Cl)c(Cl)c1,256,> 256,> 256,128,> 256,> 256,128,128
OC(Cn1cncn1)(Cn1cncn1)c1ccc(F)cc1F [FLUCONAZOLE],,,0.5,,,256,,
